Measurements from publication PMC6422158 (Clinical cancer research : an official journal of the …, 2018).

Legend:
[1] = at doses above 400 mg; first human dose trial; ref 19−22; cited from earlier work
[2] = system: advanced BCC; settings: human, in vivo; cited from earlier work
[3] = cited from earlier work
[4] = system: Gli1 mRNA; assay: Gli1 mRNA expression in skin biopsies; assay type: in vivo, human; settings: overall, all doses 50-600 mg QD; interquartile range 80.9%−95.7%
Procedure, shortened: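 Normal skin biopsies taken predose, cycle 1 day 15 and cycle 2 day 1 from patients on oral QD dosing (28-day cycles). Post-dose samples were taken 2 h after dosing in escalation, and 24 h after the cycle 2 day 1 dose in confirmation/expansion. GLI1 was measured by RT-PCR, normalised to RPLP0, and % inhibition was derived by 2−ΔΔCT and summarised by dose level.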

[5] = Plasma pharmacokinetics of LY2940680 and LSN3185556 in patients; assay type: in vivo, human
Procedure, shortened: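 Oral dosing was once daily in the morning, 50–600 mg, on 28-day cycles. About 4 mL blood was drawn into EDTA tubes over a 24-h sampling schedule. Parent and metabolite in plasma were quantified by validated LC/MS. Noncompartmental analysis gave Cmax, tmax, AUC0–24, t1/2, Vd/F and CL/F. Accumulation ratio was from AUC0–24, days 1 vs 15, reported as geometric means with %CV.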

[6] = biological target: human serum albumin (Homo sapiens, UniProt P02768); assay: In vitro binding to human serum albumin; assay type: in vitro ADME
[7] = system: advanced cancer; assay: Tumor response per RECIST 1.1, all patients on therapy; assay type: in vivo, human; settings: 84 patients on therapy
Procedure, shortened: (§1)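 Response was assessed by RECIST 1.1 plus investigator assessment. Best response required two CR determinations (or two PR-or-better) before progression. Confirmation used the same radiologic method repeated at least 4 weeks after the initial response. ORR was CR+PR among all patients dosed at least once. Clinical benefit was CR+PR+SD among dosed patients with a measurable lesion.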

[8] = system: patients with advanced cancer; assay: Phase I safety and tolerability; assay type: in vivo
[9] = in vitro; assay type: in vitro ADME; settings: human, plasma
[10] = system: human Smo (hSmo) receptor; settings: cited from earlier work
[11] = biological target: CYP3A4 (Homo sapiens, UniProt P08684); assay: In vitro metabolism by CYP3A4; assay type: in vitro ADME; settings: in vitro data
[12] = system: locally advanced/metastatic basal cell carcinoma; assay: Tumor response per RECIST 1.1, BCC patients; assay type: in vivo, human
Procedure, shortened: as §1

[13] = BCC, prior Hh therapy including vismodegib and sonidegib

Chain of human serum albumin (P02768 25-609): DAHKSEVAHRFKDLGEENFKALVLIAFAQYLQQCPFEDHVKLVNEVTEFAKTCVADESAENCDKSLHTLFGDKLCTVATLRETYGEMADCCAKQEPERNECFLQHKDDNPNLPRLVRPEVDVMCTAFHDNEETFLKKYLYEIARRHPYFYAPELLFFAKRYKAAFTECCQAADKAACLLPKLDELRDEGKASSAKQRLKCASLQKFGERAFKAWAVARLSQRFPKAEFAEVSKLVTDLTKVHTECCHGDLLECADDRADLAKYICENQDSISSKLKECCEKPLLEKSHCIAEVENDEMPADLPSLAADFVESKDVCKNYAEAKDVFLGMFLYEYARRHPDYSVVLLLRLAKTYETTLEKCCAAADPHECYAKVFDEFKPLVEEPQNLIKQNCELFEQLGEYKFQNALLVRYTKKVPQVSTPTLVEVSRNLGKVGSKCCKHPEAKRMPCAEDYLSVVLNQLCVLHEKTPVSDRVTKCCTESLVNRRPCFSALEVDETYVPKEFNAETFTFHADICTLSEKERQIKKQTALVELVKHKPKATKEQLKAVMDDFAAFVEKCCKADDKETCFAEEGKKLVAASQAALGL
Chain of CYP3A4 (P08684 whole entry): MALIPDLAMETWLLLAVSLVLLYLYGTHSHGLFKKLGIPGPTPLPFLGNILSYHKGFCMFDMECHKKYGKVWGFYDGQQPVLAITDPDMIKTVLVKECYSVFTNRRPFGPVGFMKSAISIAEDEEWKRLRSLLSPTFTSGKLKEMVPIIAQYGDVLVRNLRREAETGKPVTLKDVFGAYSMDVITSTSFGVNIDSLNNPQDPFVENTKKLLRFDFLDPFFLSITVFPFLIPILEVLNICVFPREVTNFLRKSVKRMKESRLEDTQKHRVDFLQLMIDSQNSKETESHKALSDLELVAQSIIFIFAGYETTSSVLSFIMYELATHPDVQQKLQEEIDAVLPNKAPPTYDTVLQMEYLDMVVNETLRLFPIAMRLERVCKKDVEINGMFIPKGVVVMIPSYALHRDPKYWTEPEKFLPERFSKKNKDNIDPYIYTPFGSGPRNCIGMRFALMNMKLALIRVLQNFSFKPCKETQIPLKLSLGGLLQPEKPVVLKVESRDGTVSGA

Cc1c(C(=O)Nc2ccc(N3C[C@@H](C)O[C@@H](C)C3)nc2)cccc1-c1ccc(OC(F)(F)F)cc1 [sonidegib]
PK linearity [1]: nonlinear PK | Efficacy in advanced BCC patients previously treated with vismodegib [2]: not efficacious | Bound to plasma protein [3]: over 99%

CN(C(=O)c1ccc(F)cc1C(F)(F)F)C1CCN(c2nnc(-c3ccnn3C)c3ccccc23)CC1 [LY2940680, taladegib]
Gli1 inhibition in normal skin (median) [4]: 92.3% | Accumulation ratio based on AUC0–24 ([5]; LY2940680, between days 1 and 15, QD, range 0.7−4.8, 39% CV): approximately 2 | Steady state attained ([5]; QD dosing): cycle 2, day 1 | Dose proportionality of Cmax and AUC0–24 ([5]; after multiple doses): did not suggest any large deviation from dose proportionality | Time to reach Cmax ([5]; after single- and multiple-dose oral administrations): approximately 3 hours | PK variability on exposure ([5]; human, in vivo): approximately 70% | Vd/F ([5]; human, plasma, po): 235 L | CL/F (geometric mean) ([5]; oral, 70% CV): 8.2 L/h | Concentration dependence of binding to human serum albumin ([6]; 1 to 10 μmol/L): no apparent concentration-dependent binding | Predominant plasma-binding protein ([6]; tested with human serum albumin and human α−1-acid glycoprotein): Human serum albumin | Best response of SD [7]: 26 (30.9%) patients (%) | Best response of progressive disease [7]: 24 (28.6%) patients (%) | Confirmed CR [7]: 5 (5.9%) patients (%) | Confirmed PR [7]: 16 (19.0%) patients (%) | Patients with a response [7]: 22 (26.2%) patients (%) | Unconfirmed PR [7]: 1 (1.2%) patients (%) | AE resulting in dose reductions: decreased appetite ([8]; human, in vivo): 3 | AE resulting in dose reductions: dysgeusia ([8]; human, in vivo): 3 | AE resulting in dose reductions: fatigue ([8]; human, in vivo): 8 | AE resulting in dose reductions: muscle spasms ([8]; human, in vivo): 8 | AE resulting in dose reductions: nausea ([8]; human, in vivo): 3 | AE resulting in dose reductions: weight decreased ([8]; human, in vivo): 3 | Patients who discontinued treatment because of AE ([8]; human, in vivo): 10 | Patients with SAEs ([8]; human, in vivo): 22 patients | Patients with at least 1 dose reduction ([8]; human, in vivo): 16 patients | Patients with DLTs ([8]; human, in vivo, 1 cycle): 4 patients | DLT observed ([8]; human, in vivo, 22 day): grade 3 hyponatremia | Maximum tolerable dose (MTD) ([8]; oral QD, 3+3 dose escalation 50 to 600 mg): 400 mg | fraction unbound [9]: 0.056 | Binding to hSmo receptor [10]: competitively inhibits binding of an hSmo agonist | Fraction metabolized by CYP3A4 [11]: 100% | Best overall response of CR or PR ([12]; 16 BCC patients requiring dose reductions): 9 (56.3%) patients (%) | Best overall response of CR or PR ([12]; 47 BCC patients): 22 (46.8%) patients (%) | Best response of progressive disease ([12]; 47 BCC patients): 1 patient | Best response of SD ([12]; 47 BCC patients (twenty-one patients)): 44.7% | Best response of non-CR nonprogressive disease ([12]; 47 BCC patients, based on nontarget lesions): 1 patient | Responses in Hh treatment-naïve patients ([12]; BCC): 68.8% | Responses in Hh treatment-naïve patients (responders/patients) ([12]; BCC): 11/16 | Estimated median PFS ([12]; BCC expansion phase (n = 40), 400 mg QD, 95% CI 7.62−17.54): 12.0 months | Estimated response rate ([12]; BCC patients (n = 47), 95% CI 32.1%−61.9%): 46.8% | Disease control rate ([12]; BCC patients, 95% CI 82.5%−98.7%): 93.6% | Responses in patients previously treated with Hh therapy [12, 13]: 35.5% | Responses in patients previously treated with Hh therapy (responders/patients) [12, 13]: 11/31 | Duration of sustained response, single patient ([12]; Hh-inhibitor treatment–naïve locally advanced BCC, 50 mg QD, PR): 8.3 months | Confirmed CR ([12]; number of the 16 BCC patients requiring dose reductions): 3 | Confirmed CR ([12]; number of the 47 BCC patients): 5 | Confirmed PR ([12]; number of the 47 BCC patients): 16 | Unconfirmed PR ([12]; number of the 47 BCC patients): 1
